# Laboratory results taken from PubChem BioAssay.
# The source made the active and inactive calls.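 The calls were made as follows, unless noted: active = viability at or below 10% of carrier control in both of two separate runs; inconclusive = viability at or below 10% in only one of the two runs; inactive = the rest.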
# Key:
# [1] = Her2 expression decrease, cell viability multiplex – SKBR3 breast tumor cells, AlphaScreen, ATP viability, primary screen (AID 461;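 active = Her2 level under about 52% in both replicate screens, with viability over 70% of control, limit read from the data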;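 as to Her2 level: lower value means less Her2 protein in the cells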;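 as to viability: percent of carrier control wells set as 100% viability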); settings: SKBR3 Her2 protein level, 18-24 h, measured here: SKBR3 viability, ATP luminescence, at 10 µM
# [2] = biological target: Receptor tyrosine-protein kinase erbB-2 (Homo sapiens) (UniProt P04626); assay: as above; settings: 18-24 h, at 10 µM, stronger effect = lower value
# [3] = reduced viability of SK-BR-3 breast cancer cells – cell-based, 24 h, human, pilot screen (AID 572); settings: SK-BR-3 viability, CellTiter-Glo luminescence, at 10 µM, stronger effect = lower value;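 also: compound exposure lasted between 18 and 24 h rather than exactly 24 h; 100% = carrier-treated control wells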
# [4] = HUVEC growth inhibition – cell-based, human, primary screen (AID 575;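 active = viability at or below 30% in both replicate assays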;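 also: 100% = median of untreated cell wells with 0.1% DMSO on each plate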); settings: HUVEC proliferation, CellTiter-Glo luminescence, 72 h; at 10 µM; stronger effect = lower value
# Method in brief: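 Test system: primary human umbilical vein endothelial cells. Quantity: 1250 cells/well. Compound: single 10 µM dose, 0.1% DMSO, from 5x medium stock. Timing: 72 h treatment at 37 °C. Detection: ATP-based CellTiter-Glo luminescent read. Benchmarks: vehicle and MePR control wells. Format: 384-well plates coated with collagen.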
# [5] = H69AR cell proliferation blockers – human, duplicate replicates, primary screen (AID 580;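 active = viability at or under a set limit in both replicates, limit being median viability minus 3 SD, cut at about 48% in these data, passing the limit was not always enough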;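 also: 100% = mean luminescence of untreated wells and 0% = no signal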); settings: H69AR lung tumor cells viability, ATP luminescence, 72 h; at 10 µM; stronger effect = lower value
# [6] = MRP1 drug-resistance reversers in H69AR cells – cell-based, doxorubicin co-treatment, pilot screen (AID 601;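 active = viability loss from added drug above about 55%, and viability with drug at most 40%, in both replicates, limit read from the data, passing the limit was not always enough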); settings: CellTiter-Glo, 72 h, at 10 µM; for differential viability (reversal): stronger effect = higher value
# [7] = yeast transport mutant growth inhibition pilot in 384-well plates, post-Golgi transport modulator project (AID 636; in the data active = inhibition above about 31%); settings: absorbance 615 nm, about 18 h, stronger effect = higher value
# [8] = growth suppression of yeast trafficking mutant, preliminary HTS, modulators of trafficking downstream of Golgi apparatus project, 1536-format plate, OD 615 nm (AID 637; in the data active = inhibition above about 30%); settings: yeast transport mutant growth, absorbance 615 nm, 18 h; stronger effect = higher value
# [9] = H69AR cells + 2 uM doxorubicin, measured here: viability with 2 uM doxorubicin, stronger effect = lower value
# [10] = H69AR cells, compound alone cytotoxicity
# Chain of Receptor tyrosine-protein kinase erbB-2 (Homo sapiens) (P04626 whole entry, looked up): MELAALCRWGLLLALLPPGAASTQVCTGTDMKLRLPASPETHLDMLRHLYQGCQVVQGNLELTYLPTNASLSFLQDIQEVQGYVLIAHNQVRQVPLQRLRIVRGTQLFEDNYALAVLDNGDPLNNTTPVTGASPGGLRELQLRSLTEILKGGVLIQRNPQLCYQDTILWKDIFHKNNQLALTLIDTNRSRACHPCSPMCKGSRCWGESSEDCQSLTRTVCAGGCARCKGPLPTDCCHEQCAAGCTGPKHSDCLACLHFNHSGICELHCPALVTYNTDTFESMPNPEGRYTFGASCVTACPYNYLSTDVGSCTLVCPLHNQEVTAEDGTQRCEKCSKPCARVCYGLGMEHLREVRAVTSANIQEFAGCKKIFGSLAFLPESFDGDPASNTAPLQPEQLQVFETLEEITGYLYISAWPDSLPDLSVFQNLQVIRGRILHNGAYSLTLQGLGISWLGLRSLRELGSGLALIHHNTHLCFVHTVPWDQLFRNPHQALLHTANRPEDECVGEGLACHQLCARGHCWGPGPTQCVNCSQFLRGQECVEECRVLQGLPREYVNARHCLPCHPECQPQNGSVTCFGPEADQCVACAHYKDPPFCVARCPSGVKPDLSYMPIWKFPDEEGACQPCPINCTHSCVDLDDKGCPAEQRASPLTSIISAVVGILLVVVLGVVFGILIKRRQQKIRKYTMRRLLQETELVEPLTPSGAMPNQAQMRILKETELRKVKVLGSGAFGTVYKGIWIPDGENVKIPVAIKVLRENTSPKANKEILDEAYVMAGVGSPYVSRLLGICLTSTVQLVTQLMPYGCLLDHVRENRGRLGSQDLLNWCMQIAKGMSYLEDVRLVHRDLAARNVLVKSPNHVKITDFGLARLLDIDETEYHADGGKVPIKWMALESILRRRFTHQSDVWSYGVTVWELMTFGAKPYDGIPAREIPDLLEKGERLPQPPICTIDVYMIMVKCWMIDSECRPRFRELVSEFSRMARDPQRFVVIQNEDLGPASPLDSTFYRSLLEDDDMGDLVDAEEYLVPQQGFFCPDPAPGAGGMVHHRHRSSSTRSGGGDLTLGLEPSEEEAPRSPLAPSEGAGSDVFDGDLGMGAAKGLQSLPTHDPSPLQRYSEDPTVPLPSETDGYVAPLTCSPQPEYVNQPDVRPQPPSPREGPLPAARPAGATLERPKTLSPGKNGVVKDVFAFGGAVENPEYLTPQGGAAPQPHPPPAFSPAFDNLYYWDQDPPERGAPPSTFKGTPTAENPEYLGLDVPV
Structure (SMILES),viability [1] [%],Her2 level [2],viability [3],viability [4],viability [5],differential viability (reversal) ([6]; H69AR cells + 2 uM doxorubicin),"viability [6, 9] [%]","viability [6, 10] [%]",inhibition [7],inhibition [8]
CCCNS(=O)(=O)c1ccc(C(=O)NCC2CCCO2)cc1 (stereo not given),96.5,74.5% (inactive),96.5% (inactive),106% (inactive),95.1% (inactive),-1.32% (inactive),96.4,95.1,-3.56% (inactive),0.16% (inactive)
COC(=O)CCC(=O)Nc1cccc(Br)c1,128,85% (inactive),128% (inactive),110% (inactive),101% (inactive),0.985% (inactive),100,101,-9.32% (inactive),-3.65% (inactive)
COc1ccc(C(=O)Nn2c(C3CCC3)nc3ccccc3c2=O)c(OC)c1,93.5,97% (inactive),93.5% (inactive),85.8% (inactive),111% (inactive),30% (inactive),80.7,111,-1.56% (inactive),1.9% (inactive)
O=S(=O)(Nc1ccn(-c2ccccc2)n1)c1ccc(Br)cc1,89,86.5% (inactive),89% (inactive),85.7% (inactive),87.5% (inactive),-6.15% (inactive),93.7,87.5,-3.77% (inactive),0.16% (inactive)
O=C(c1ccc(S(=O)(=O)N2CCOCC2)cc1)N(c1ccc(F)cc1)C1C=CS(=O)(=O)C1 (stereo not given),97.5,109% (inactive),97.5% (inactive),75.1% (inactive),97% (inactive),4.64% (inactive),92.4,97,-1.92% (inactive),-9% (inactive)
Cc1cnc(-c2nnc(N(C)C(=O)C3CCOC3)s2)cn1 (stereo not given),90.5,89.5% (inactive),90.5% (inactive),98.2% (inactive),101% (inactive),17% (inactive),84.4,101,-1.45% (inactive),-10.9% (inactive)
CCOC(=O)C1CCN(c2c(NCCN3CCN(c4ccccc4)CC3)c(=O)c2=O)CC1,87.5,98.5% (inactive),87.5% (inactive),92.1% (inactive),99.1% (inactive),-5.04% (inactive),104,99.1,0.38% (inactive),-3.33% (inactive)
COc1ccc(C(CNC(=O)c2ccc(OCC3CCCO3)cc2)N2CCOCC2)cc1 (stereo not given),90,93.5% (inactive),90% (inactive),82.9% (inactive),105% (inactive),13.8% (inactive),90.7,105,-1.33% (inactive),-2.42% (inactive)
CCC(c1nnnn1C(C)(C)C)N1CCN(C2CCCC2)CC1 (stereo not given),98.5,114% (inactive),98.5% (inactive),103% (inactive),107% (inactive),17.5% (inactive),89.3,107,1.2% (inactive),4.59% (inactive)
COc1cccc(Oc2cn[nH]c2-c2ccc(O)cc2O)c1,104,122% (inactive),104% (inactive),65.9% (inactive),89.5% (inactive),-8.96% (inactive),98.4,89.5,0.26% (inactive),-5% (inactive)
COc1ccc(C2c3c(-c4ccccc4O)n[nH]c3C(=O)N2CCc2ccc(OC)c(OC)c2)cc1 (stereo not given),112,95.5% (inactive),112% (inactive),60.3% (inactive),68.5% (inactive),57.9% (active),10.6,68.5,-2.89% (inactive),6.94% (inactive)
Cc1ccc(S(=O)(=O)N2CCCC2C(=O)n2nc(C)cc2C)cc1 (stereo not given),114,90% (inactive),114% (inactive),90.1% (inactive),83.5% (inactive),2.58% (inactive),80.9,83.5,-7.97% (inactive),3.67% (inactive)
CCN(CC)S(=O)(=O)c1ccc(Br)c(OC)c1,106,84% (inactive),106% (inactive),90.4% (inactive),96.3% (inactive),5.01% (inactive),91.3,96.3,-6.89% (inactive),-2.13% (inactive)
CCOc1ccc(C(=O)N2CCN(c3ccccc3)CC2)cc1OCC,104,102% (inactive),104% (inactive),90% (inactive),83.5% (inactive),-14.8% (inactive),98.3,83.5,2.47% (inactive),9.51% (inactive)
CCOC(=O)C1CCN(S(=O)(=O)c2cc(Cl)c(C)cc2OC)CC1,90,92.5% (inactive),90% (inactive),105% (inactive),85.2% (inactive),-9.44% (inactive),94.6,85.2,-2.5% (inactive),-3.39% (inactive)
Cc1ncc(CO)c2c1OC(C)(C)OC2,95.5,104% (inactive),95.5% (inactive),92.8% (inactive),93.5% (inactive),4.48% (inactive),89,93.5,-5.79% (inactive),-0.91% (inactive)

Structure (SMILES),viability [1] [%],Her2 level [2],viability [3],viability [4],viability [5],differential viability (reversal) ([6]; H69AR cells + 2 uM doxorubicin),"viability [6, 9] [%]","viability [6, 10] [%]",inhibition [7],inhibition [8]
CCS(=O)(=O)c1nc2ccccc2n1CC(=O)N1CCCCC1,88.5,82.5% (inactive),88.5% (inactive),96.7% (inactive),80.4% (inactive),3.6% (inactive),76.8,80.4,-3.42% (inactive),0.79% (inactive)
CC(=O)Oc1ccc(CCC(C)OC(C)=O)cc1 (stereo not given),101,92% (inactive),101% (inactive),93.2% (inactive),99.7% (inactive),2.78% (inactive),96.9,99.7,-6.13% (inactive),-1.13% (inactive)
CCN(CC)CCCNC(=O)c1nn(-c2ccc(OC)cc2OC)c(=O)c2ccccc12,97,103% (inactive),97% (inactive),72.3% (inactive),96.1% (inactive),-0.935% (inactive),97,96.1,-2.57% (inactive),-7.46% (inactive)
COc1ccc(C(=O)OC(COc2ccccc2)Cn2ccnc2)cc1 (stereo not given),83,97% (inactive),83% (inactive),79.6% (inactive),94.7% (inactive),9.57% (inactive),85.1,94.7,100% (active),95.5% (active)
O=C(NCCCNC(=O)c1ccccn1)c1ccccn1,106,75% (inactive),106% (inactive),79.6% (inactive),91.5% (inactive),-0.68% (inactive),92.1,91.5,-5.89% (inactive),-3.49% (inactive)
O=C(CS(=O)(=O)c1cn(Cc2ccc(Cl)cc2)c2ccccc12)N1CCCC1,81.5,92% (inactive),81.5% (inactive),88.2% (inactive),79.3% (inactive),-3.04% (inactive),82.3,79.3,-5.2% (inactive),1% (inactive)
Cc1onc(-c2ccccc2Cl)c1C(=O)Nc1cccc(-c2cn3cccnc3n2)c1,104,84% (inactive),104% (inactive),71.4% (inactive),85.6% (inactive),1.15% (inactive),84.5,85.6,-5.39% (inactive),-1.82% (inactive)
COCc1nnc(NC(=O)CCCOc2ccccc2)s1,107,92% (inactive),107% (inactive),85.6% (inactive),98.5% (inactive),10.4% (inactive),88.1,98.5,-6.53% (inactive),-3.97% (inactive)
CCOC(=O)N1CCN(C(=O)CSCC(=O)Nc2nc(-c3ccc(OC)cc3)cs2)CC1,116,104% (inactive),116% (inactive),77.8% (inactive),94.9% (inactive),1.77% (inactive),93.1,94.9,-1.3% (inactive),-6.89% (inactive)
Cc1nnc2sc(-c3cccc(NC(=O)c4cccnc4)c3)nn12,87.5,104% (inactive),87.5% (inactive),90.2% (inactive),87.8% (inactive),-8.91% (inactive),96.7,87.8,-2.7% (inactive),36.7% (active)
COc1cc(Br)cc(CN2CCN(C/C=C/c3ccccc3)CC2)c1O,81,93.5% (inactive),81% (inactive),79.5% (inactive),93.2% (inactive),7.21% (inactive),86,93.2,0.93% (inactive),11.3% (inactive)
CC1NC(=O)NC1CCCCCC(=O)NCCc1ccccc1 (stereo not given),112,80% (inactive),112% (inactive),90.4% (inactive),93.3% (inactive),7.38% (inactive),85.9,93.3,-5.07% (inactive),0.79% (inactive)
N#Cc1c(NC(=O)CSc2nnnn2C2CCCC2)sc2c1CCCC2,82.5,85% (inactive),82.5% (inactive),94.6% (inactive),69.9% (inactive),1.64% (inactive),68.2,69.9,-0.53% (inactive),0.16% (inactive)
O=C(CNC1CCCCCC1)Nc1ccc(S(=O)(=O)NC2CC2)cc1,100,87% (inactive),100% (inactive),64.8% (inactive),93.7% (inactive),5.79% (inactive),87.9,93.7,-4.53% (inactive),-0.48% (inactive)
COCCN(C(=O)CCC(=O)Nc1ccccn1)C(C(=O)NC1CCCC1)c1ccc(OC)cc1 (stereo not given),106,105% (inactive),106% (inactive),94.6% (inactive),111% (inactive),14.3% (inactive),96.3,111,2.57% (inactive),-0.49% (inactive)
